# Screening data deposited in PubChem by Broad Institute.
# ERp5 block: inhibitors of human ERp5; Q15084; ERp5 insulin aggregation, absorbance 650 nm, 90 min; inhibition, % at 9.99 µM; actives 0.05% (n = 350,000); AID 651711;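 active = mean replicate inhibition above about 25%, with every replicate also reaching it, limit read from the data, passing the limit was not always enough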
# PDI inh: blocks human protein disulfide isomerase activity; P07237; PDI insulin aggregation turbidity, A650, 90 min; inhibition, % at 10 µM; actives 0.052% (n = 350,000);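 active = mean inhibition across replicates of 30% or more, whatever share of single replicates reach that level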
# Target sequence (P07237 whole entry, looked up): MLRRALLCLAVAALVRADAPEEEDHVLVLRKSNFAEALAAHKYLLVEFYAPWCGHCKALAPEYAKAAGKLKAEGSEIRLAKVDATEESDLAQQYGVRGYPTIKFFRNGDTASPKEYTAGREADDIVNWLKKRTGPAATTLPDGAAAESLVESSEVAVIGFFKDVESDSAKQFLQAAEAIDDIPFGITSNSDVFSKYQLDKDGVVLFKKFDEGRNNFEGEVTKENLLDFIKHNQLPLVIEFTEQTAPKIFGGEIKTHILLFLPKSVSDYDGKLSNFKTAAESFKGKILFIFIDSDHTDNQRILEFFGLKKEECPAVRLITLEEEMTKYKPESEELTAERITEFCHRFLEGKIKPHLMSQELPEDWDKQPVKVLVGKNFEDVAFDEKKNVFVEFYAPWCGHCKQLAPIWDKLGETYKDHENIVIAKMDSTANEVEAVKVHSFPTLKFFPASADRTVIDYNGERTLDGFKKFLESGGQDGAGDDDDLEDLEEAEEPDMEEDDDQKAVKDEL
# DENV2 CPE: inhibitors of DENV2 cytopathic effect; DENV2-infected cells, cytopathic effect rescue, plate reader; CPE inhibition, % at 9.99 µM; actives 1.7% (n = 350,000); AID 651640; in the data active = CPE inhibition above about 20%, passing the limit was not always enough; tested in BHK-21 cells;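 note: 0% = median of neutral control wells and 100% = median of positive control wells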
# Cneo AK release: Cryptococcus neoformans lysis via adenylate kinase release; C. neoformans lysis, adenylate kinase release luminescence, 4 h; normalised: neutral wells 0, clomiphene wells 100; lysis activity, % at 15 µM; actives 0.2% (n = 360,000); AID 651654;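 active = mean lysis activity across replicates of at least 80%, whatever share of replicates individually reach that level; inactive = mean lysis activity below 80%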
#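 read-out = cell lysis signal | test system = log-phase Cryptococcus neoformans yeast cells | input = cells at 5 × 10^6 per mL | medium = fresh YPD growth medium | signal = luminescent adenylate kinase detection reagent | timing = 4 h at 37 °C static, read 1 h later | dosing = single dose | controls = Clomiphene as positive lysis control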
# Statin myotox sup: suppressors of simvastatin-induced myotoxicity in C2C12 myotubes. actives 0.78% (n = 330,000). AID 602340. rescue of ATP level, % at 7.49 µM. ATP luminescence, 48 h; scaled: DMSO 0, geranylgeraniol control 100;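 active = mean ATP rescue above about 67%, or every replicate alone reaching that limit, limit read from the data, passing the limit was not always enough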;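 note: myotubes were challenged with 10 µM simvastatin during compound exposure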
# F508del corr: CFTR F508del correction in bronchial cells; AID 720511; CFBE cells, YFP halide quenching; stimulated with forskolin plus potentiator P3; % fluorescence drop versus neutral controls; actives 0.36% (n = 350,000); activity (quench increase), % at 7.58 µM;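 active = mean added fluorescence quench of at least 8% versus neutral control, with both replicates also reaching 8%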;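 note: cells transiently co-express mutant CFTR-F508del with the halide-sensitive YFP; corrector assay measuring rescue of mutant channel to the surface after 24 h compound exposure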
# An asterisk follows results filed as active; x = no result given; ! = not active in a repeat. Most compounds without a hit are left out; they make up all but 2.3% or so of the library.
SMILES,ERp5 block,PDI inh,DENV2 CPE,Cneo AK release,Statin myotox sup,F508del corr
Cc1cccc(NC(=O)C2(c3cccs3)CCOCC2)c1,x,-2,x,3,x,x
Cn1c(-c2sc3cc(C(F)(F)F)cnc3c2-c2cccnc2)n[nH]c1=S,x,-1,x,1,139*,x
C[C@H]1CCCCO[C@H](CN(C)C(=O)Nc2ccc(C(F)(F)F)cc2)[C@@H](C)CN([C@@H](C)CO)C(=O)c2cc(NC(=O)Nc3ccc(F)cc3)ccc2O1,0,x,-2,2,-13,8.0*
CCCNC(=O)C[C@@H]1CC[C@@H]2[C@H](COC[C@H](O)CN2S(=O)(=O)c2ccc(Oc3ccccc3)cc2)O1,-7,x,-7,8,11,3
Cc1ccc(S(=O)(=O)N(C)C[C@H]2Oc3c(NS(=O)(=O)c4ccccc4)cccc3C(=O)N([C@@H](C)CO)C[C@@H]2C)cc1,-10,x,4,-4,x,0
O=C(CNc1cccc(S(=O)(=O)N2CCOCC2)c1)Nc1cccc(Br)c1,-14,-1,27*,0,-1,3
C[C@@H]1CN([C@H](C)CO)C(=O)c2cccc(NC(=O)Nc3ccc(F)cc3)c2O[C@H]1CN(C)Cc1ccc(Oc2ccccc2)cc1,2,x,10,-1,32,-3
O=C(NC1CCCC1)C(c1ccsc1)N(Cc1ccco1)C(=O)Cc1cccs1 (stereo not drawn),x,-6,x,-2,118*,x
CO[C@H]1CN(C)C(=O)c2cc(NC(=O)c3ccccc3F)ccc2OC[C@H](C)N(CC2CCOCC2)C[C@H]1C,1,x,81*,98*,-9,-1
CS(=O)(=O)N[C@@H]1C[C@@H]2O[C@@H](CO)CC[C@@H]2O[C@@H]1CCc1ccc(-c2ccccc2F)cc1,-2,x,21*,x,x,0
Cc1cccc(C)c1OCC(=O)NNC(=O)CCCn1c(=O)oc2ccccc21,-4,-8,45*,0,2,-3
CCCNC(=O)C[C@H]1CC[C@@H]2[C@H](COc3ccc(NC(=O)Cc4cccs4)cc3C(=O)N2C)O1,x,x,8,1,6,2
Cc1ccc(C2=NOC(C)(c3nnc(-c4ccncc4)o3)C2)cc1 (stereo not drawn),0,-2,58*,1,-6,2
CC(=O)NC(c1ccc2ccccc2c1)c1ccc2cccnc2c1O (stereo not drawn),-3,-1,-3,0,-6,13*
C[C@@H]1CN([C@@H](C)CO)C(=O)c2cc(NC(=O)CCN3CCOCC3)ccc2O[C@@H]1CN(C)Cc1ccncc1,-4,x,0,-1,8,0
O=C(Cc1ccccn1)N[C@H]1C=C[C@@H](CC(=O)N2CCCCC2)O[C@@H]1CO,1,x,2,1,-3,1
C[C@H]1CN([C@@H](C)CO)C(=O)c2cccc(NC(=O)C3CCCCC3)c2O[C@H]1CN(C)Cc1ccc2c(c1)OCO2,-4,x,23*,3,-31,0
CCCC/C=C/[C@H](c1ccccc1)[C@H](CO)Cc1cccnc1,-2,-5,42*,5,-2,0
O=c1[nH]c2ccccc2nc1/C=C/c1ccc(Cl)cc1,0,-1,9,-5,120*,2
CC(=O)N1CC[C@@H]2[C@H]1c1cc(-c3cccc(F)c3)ccc1N[C@@H]2CO,1,x,3,7,-24,-1
COc1ccc(S(=O)(=O)Nc2ccc3c(c2)CC(=O)N([C@H](C)CO)C[C@H](C)[C@H](CN(C)Cc2ccc4c(c2)OCO4)O3)cc1,-1,x,4,50,-34,1
C=CCC[C@H](Cc1ccc(F)cc1)C(=O)OC[C@H](Cc1c[nH]c2ccccc12)NC(=O)[C@@H](CC=C)CC(=O)N(CCO)Cc1ccccc1,4,13,x,3,9,8
CO/N=C/c1ccc(Sc2ccccc2N)c([N+](=O)[O-])c1,x,19,x,2,128*,x
CO[C@@H]1CN(C)C(=O)c2cc(NC(C)=O)ccc2OC[C@H](C)N(Cc2cccc(F)c2)C[C@H]1C,3,x,-2,-1,10,-1
CCCOc1cccc(C(=O)Nc2ccc(CN3CCOCC3)cc2)c1,1,-1,25*,0,-11,0
CC(O)CNc1nc2ccccc2n1-c1ncnc2sc3c(c12)CCC3 (stereo not drawn),x,-7,x,-2,114*,x
CC(C)NC(=O)N(C)C[C@@H]1Oc2cc(C#Cc3ccc(F)cc3)ccc2S(=O)(=O)N([C@@H](C)CO)C[C@H]1C,5,x,-10,-2,-1,2
CNC[C@@H]1Oc2cc(C#CCOC)ccc2S(=O)(=O)N([C@@H](C)CO)C[C@@H]1C,-2,x,0,-1,9,1
O=C1C=C(NCc2ccccc2)C2(CCCCC2)O1,x,2,x,-2,3,x
